Measured values published in PubChem BioAssay AID695 (The Scripps Research Institute Molecular Screening Center, 2007).

Biological target: Steroidogenic factor 1 (Homo sapiens) (UniProt Q13285)
Assay: SF-1 driven luciferase reporter response, dose response, counter-screen for RORA activator project, CHO-K1 cells (AID 695)
Settings: CHO-K1 SF1 luciferase transactivation, luminescence
Method in brief: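 Material: CHO-K1 cells with Gal4-SF-1 fusion and luciferase reporter. Compound: 10-point 1:3 dilution series from nominal 100 µM top dose. Incubation: 20 h compound treatment, 37 °C. Detection: SteadyLite luminescence. Evaluation: EC50 from four-parameter dose-response curve fit. Replicates: triplicate.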

| SMILES | EC50 [µM] |
| --- | --- |
| C=CCOc1ccc(/C=C/C(C)=N\O)cc1 | 1.02 |
| O=C1COc2ccc(OCc3ccc(F)cc3)cc21 | 1.71 |
